Measurements from ChEMBL document CHEMBL1142109, “Arzanol, an anti-inflammatory and anti-HIV-1 phloroglucinol alpha-Pyrone from Helichrysum italicum ssp. microphyllum” (J Nat Prod, 2007).
Active and inactive are the calls of the source. The calls are words filed in the database; no cut-off is given here.

Experiments:
Homo sapiens = organism: Homo sapiens; assay: (§1) Inhibition of TNFalpha activated NF-kappaB dependent transactivation of HIV-1 LTR Luc in 5.1 cells; assay type: cell-based
Summary of the method: (§2)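 A T cell line stably carrying HIV-1 LTR-driven luciferase was preincubated with increasing concentrations for 30 min, then stimulated with TNFα (2 ng/mL) for 6 h. Cells were lysed in Tris-phosphate buffer pH 7.8 with Triton X-100. Luciferase was read and normalized to Bradford protein (RLU/µg) after subtracting lysis-buffer background. Results are fold induction over untreated cells, with at least three repeats.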

[1] = test system: Human immunodeficiency virus 1; assay: Inhibition of VSV-pseudotyped HIV1 replication in Jurkat T cells; assay type: functional, organism-based
Summary of the method: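 Jurkat T cells (10^6/mL) pretreated 30 min with increasing concentrations before infection with VSV-pseudotyped pNL4-3.Luc.R-E- virus (Env-, Vpr-; stock made in 293T cells), 200 ng HIV-1 gag p24 per culture. After 24 h the cells were washed twice in PBS and luciferase activity in the lysates was read as % of infected untreated cells. Mean ± SD of three independent experiments.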

Monocyte [2] = assay: Inhibition of IL1-beta production in LPS-stimulated human primary monocytes by ELISA; assay type: functional
Summary of the method: (§3)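 Primary monocytes from healthy donors were seeded at (1-2) × 10^6 cells/well at 37 °C/5% CO2. Nonadherent cells were removed and the medium replaced with RPMI-1640 plus 1% human serum. Cells were preincubated with increasing compound concentrations for 30 min, then stimulated with LPS (10 ng/mL) for 24 h. Supernatants were cleared at 10000g for 10 min. Cytokines were measured by ELISA and PGE2 by EIA.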

Monocyte [3] = assay: Inhibition of TNFalpha production in LPS-stimulated human primary monocytes by ELISA; assay type: functional; summary of the method: as §3
[4] = as §1; assay type: cell-based; details: Homo sapiens; summary of the method: as §2
Monocyte [5] = assay: Inhibition of IL8 production in LPS-stimulated human primary monocytes by ELISA; assay type: functional
Monocyte [6] = assay: Inhibition of PGE2 production in LPS-stimulated human primary monocytes by ELISA; assay type: functional; summary of the method: as §3
Monocyte [7] = assay: Inhibition of IL6 production in LPS-stimulated human primary monocytes by ELISA; assay type: functional; summary of the method: as §3

Structure (SMILES): C=C(CO)[C@@H]1Cc2cc(C(C)=O)ccc2O1
- Activity (Homo sapiens): inactive

Structure (SMILES): C=C(CO)[C@H]1Oc2ccc(C(C)=O)cc2[C@H]1OC(C)=O
- Activity (Homo sapiens): inactive

Structure (SMILES): C=C(COC(C)=O)[C@@H]1Cc2cc(C(C)=O)ccc2O1
- Activity (Homo sapiens): inactive

Structure (SMILES): C=C(COC(C)=O)[C@H]1Oc2ccc(C(C)=O)cc2[C@H]1OC(C)=O
- Activity (Homo sapiens): inactive

Structure (SMILES): CCC(C)C(=O)C(C)c1oc(=O)c(C)c(O)c1C (stereo not drawn)
- Activity (Homo sapiens): inactive

Structure (SMILES): CCc1oc(=O)c(Cc2c(O)c(CC=C(C)C)c(O)c(C(C)=O)c2O)c(O)c1C [ARZANOL]
- Activity [1]: Dose-dependent effect
- IC50 (Monocyte [2]): 5.6 µM
- IC50 (Monocyte [3]): 9.2 µM
- IC50 [4]: 5 µM
- IC50 (Monocyte [5]): 21.8 µM
- IC50 (Monocyte [6]): 18.7 µM
- IC50 (Monocyte [7]): 13.3 µM

Structure (SMILES): CCc1oc(=O)c(Cc2c(O)c(C)c(CC)oc2=O)c(O)c1C [HELIPYRONE]
- IC50 [4]: 8.7 µM
